Assay results gathered from unrelated publications.
Compare with care: the assays were run in different laboratories.
Target: Serine/threonine-protein kinase DCLK2 (DCLK2, Homo sapiens, UniProt Q8N568)
One construct used (Q8N568 1-766): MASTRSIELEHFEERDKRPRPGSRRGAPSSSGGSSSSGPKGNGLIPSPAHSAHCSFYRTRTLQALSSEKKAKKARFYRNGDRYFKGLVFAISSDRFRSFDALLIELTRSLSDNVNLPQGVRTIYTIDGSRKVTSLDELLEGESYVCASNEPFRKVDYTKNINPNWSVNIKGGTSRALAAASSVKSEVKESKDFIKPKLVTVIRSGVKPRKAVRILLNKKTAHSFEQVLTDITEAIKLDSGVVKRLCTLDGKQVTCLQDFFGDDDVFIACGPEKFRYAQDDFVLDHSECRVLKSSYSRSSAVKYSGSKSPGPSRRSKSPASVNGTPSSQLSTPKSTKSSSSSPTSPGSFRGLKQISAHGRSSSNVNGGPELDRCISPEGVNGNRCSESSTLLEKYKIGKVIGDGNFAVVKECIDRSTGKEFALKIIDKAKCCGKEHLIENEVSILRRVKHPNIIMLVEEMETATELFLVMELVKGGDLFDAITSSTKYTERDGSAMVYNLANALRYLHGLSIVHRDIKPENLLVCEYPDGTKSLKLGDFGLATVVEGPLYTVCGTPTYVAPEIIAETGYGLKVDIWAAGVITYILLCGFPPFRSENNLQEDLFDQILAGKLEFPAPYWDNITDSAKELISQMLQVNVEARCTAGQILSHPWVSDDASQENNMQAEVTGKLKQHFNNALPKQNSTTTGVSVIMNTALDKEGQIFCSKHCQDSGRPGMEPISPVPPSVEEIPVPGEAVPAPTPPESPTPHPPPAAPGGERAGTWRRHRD

SMILES	observed	action	technique	tested at	quantity	result
CC(C)(C)c1cc(C=C(C#N)C#N)cc(Br)c1O	enzyme activity	inhibitor		0.5 µM	remaining activity	109%
Cn1cc(-c2cc(F)cc(N3CCn4c(cc5c4CCCC5)C3=O)c2CO)cc(Nc2ccc(N3CCN(C4COC4)CC3)cn2)c1=O	enzyme activity	inhibitor		0.1 µM	inhibition	10%
COc1cc(Nc2ncc(F)c(Nc3ccc4c(n3)NC(=O)C(C)(C)O4)n2)cc(OC)c1OC	binding		competition with immobilised ligand	10 µM	inhibition	36%
N#CC1(c2ccccn2)CCN(Cc2cc(C(=O)O)c(=O)n3ccccc23)CC1	cell-free assay		competition with immobilised ligand	1 µM	remaining binding	100%
Cn1cc(-c2cccc(N3CCc4c(sc5c4CC(C)(C)C5)C3=O)c2CO)cc(Nc2ccncn2)c1=O	enzyme activity	inhibitor		1 µM	inhibition	3%
O=c1[nH]c2ccccc2n1C1CCN(Cc2ccc(-c3[nH]c4cc5ncnc5cc4nc3-c3ccccc3)cc2)CC1	cell-free assay			0.5 µM	remaining signal	107%
Nc1ncc(-c2nc(N3CCOCC3)nc(N3CCOCC3)n2)c(C(F)F)n1	binding		competition with immobilised ligand	10 µM	remaining binding	86%
Cn1cncc1[C@@](O)(COc1ccc(C#N)cc1-c1ccc(OC(F)(F)F)cc1)c1ccc(C#N)cc1	cell-free assay		competition with immobilised ligand	1 µM	remaining binding	100%
COc1ncccc1-c1cnn2ccc(N3CCN(C(=O)OC(C)C)CC3)nc12	binding		competition with immobilised ligand	1 µM	remaining binding	100%
Cc1nn(C)cc1-c1nc2c(N3CCN(Cc4ccc(Cl)cc4)CC3)c(Cl)cnc2[nH]1	binding		competition with immobilised ligand	1 µM	remaining binding	100%
